bCat nuc transl: modulators of beta-catenin nuclear translocation, primary screen, imaging, HeLa cells, immunofluorescence, high-content; nuclear translocation activity, % at 5 µM; 0.3% of 190,000 active;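 active = nuclear translocation activity above 50% at 5 µM, with a well cell count of 50 or more; inconclusive = wells under 50 cells across six images, flagged as toxic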;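 note: per-cell ratio of nuclear to cytoplasmic median beta-catenin stain intensity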
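Test system: human HeLa cells, native beta-catenin. Compound dosing: 5 µM primary single dose, 0.1% DMSO, 0.02–20 µM confirmation series. Incubation: compound exposure 24 h at 37°C. Detection: beta-catenin immunostaining with DAPI counterstain, 20x imaging, 6 fields/well. Read-out basis: Nuclear/cytoplasmic beta-catenin signal ratio, % activation.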
ROMK mod: ROMK potassium channel modulators, primary screen, cell-based, thallium flux, MLSMR library. ATP-sensitive inward rectifier potassium channel 1 (Homo sapiens), P48048. Tet-inducible ROMK, thallium flux fluorescence; actives lie on both sides. B-score at 10 µM. 2% of 130,000 active;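 active = signal ratio slope over the read window, or its plate-corrected B-score, at least 3 SD from the plate mean, either direction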;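 note: B-score of the F/F0 ratio slope over 7 to 12 s after thallium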
Target sequence (P48048 whole entry, looked up): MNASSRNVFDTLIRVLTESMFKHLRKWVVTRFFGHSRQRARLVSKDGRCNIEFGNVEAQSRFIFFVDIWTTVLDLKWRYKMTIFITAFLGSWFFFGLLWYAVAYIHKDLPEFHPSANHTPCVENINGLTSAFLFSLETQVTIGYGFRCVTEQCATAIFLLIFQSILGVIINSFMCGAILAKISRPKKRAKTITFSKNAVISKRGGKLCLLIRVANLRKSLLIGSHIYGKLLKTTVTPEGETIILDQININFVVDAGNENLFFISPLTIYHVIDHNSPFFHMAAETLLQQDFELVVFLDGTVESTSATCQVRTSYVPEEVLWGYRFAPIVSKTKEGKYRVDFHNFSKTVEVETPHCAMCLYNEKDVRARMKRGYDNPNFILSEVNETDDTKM
MT stabilizer: microtubule stabilizers in HeLa cells, primary screen, imaging, high-content imaging | % tubulin-high responders, % at 10 µM | 0.83% of 200,000 active | HeLa tubulin immunostaining HCS, 24 h; share of cells brighter than vehicle mean+2SD | AID 2205, 2009;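 active = plate Z-score above 3 for both tubulin-high and condensed-nucleus cell shares, with cell loss under 80%, at 10 µM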;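 note: anti alpha tubulin signal scored within the nucleus-defined area of each cell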
ROMK hit retest: ROMK channel modulator hit retest, confirmation, cell-based, thallium flux, duplicate, resupplied hits; 54% of 3,000 active; shares compounds with ROMK mod; normalized thallium flux (F/F0 slope) at 10 µM; AID 1917, 2009; fluorescence ratio; active compounds read low;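 active = Flux at 10 µM at least 3 SD below or above vehicle control mean in one or both replicates; inconclusive = no clear call, values can overlap the other calls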
Of the large screens only hits and unclear results are named; the others gave an inactive call (follow-up assays come after a bar, where shown). A selection: hits, their analogues and other compounds. The true share with any hit is near 1.9%.

CC(C)N1CCC(N2CCN(Cc3ccc(-c4ccccc4Cl)o3)CC2CCO)CC1 (configuration not stated)	none (no result: ROMK mod)
COc1ccc(C2C=C(c3ccccc3)Nc3nnnn32)cc1 (configuration not stated)	none
CCC(CO)NCC#Cc1ccccc1 (configuration not stated)	none (no result: ROMK mod)
CC(C)(C)NCC(O)COc1ccccc1C(C)(C)C (configuration not stated)	ROMK mod -3.77 | ROMK hit retest inactive
Cc1ccc(C(=O)Nc2ccccc2C(=O)NCc2ccco2)cc1S(=O)(=O)N1CCCCC1	none | ROMK hit retest inactive
O=C(NCCN1C(=O)S/C(=C\c2cccnc2)C1=O)C1=NN(c2ccccc2)C(=O)CC1	none
CCCCCCOc1ccc(N2C(=O)CC(N3CCN(CCN=CC4C(=O)CC(C)(C)CC4=O)CC3)C2=O)cc1 (configuration not stated)	none
O=C(NNC(=O)c1cc(-c2ccccc2)n(-c2ccccc2)n1)c1cccc([N+](=O)[O-])c1	none (no result: ROMK mod)
Cc1cc(=O)[nH]c(N/N=C/c2cn(CCC#N)nc2-c2ccccc2)n1	none
COc1ccc(OCC(=O)OC2CCCN(C)C2)cc1 (configuration not stated)	none (no result: MT stabilizer)
Cc1cc(C)nc(N/N=C/c2sccc2C)n1	ROMK mod -18.9 | ROMK hit retest inactive
COc1cccc(/C=N/n2c(N)nc3ccccc32)c1OC	ROMK mod 6.6 | ROMK hit retest 0.11
O=C1CC(c2cccc(Cl)c2)Cc2nc(N3CCN(c4ccccc4)CC3)ncc21 (configuration not stated)	none (no result: ROMK mod)
COC(=O)CNC(c1ccccc1Cl)c1cc(Br)ccc1NS(=O)(=O)c1ccc(C)cc1 (configuration not stated)	none
COC(=O)[C@@H]1C[C@H]2CC[C@H](O)C[C@H]2N1Cc1ccccc1OS(=O)(=O)c1ccc(C)cc1	none (no result: ROMK mod, MT stabilizer)
COC(=O)c1sc(-c2ccc(Cl)cc2)cc1NC(=O)CSCC(=O)O	none (no result: MT stabilizer)
COc1ccc(C(CC(=O)NCC(OC)OC)NS(=O)(=O)c2ccc(Cl)cc2)cc1 (configuration not stated)	none
N#Cc1c(-c2ccc(Cl)cc2)c2c([nH]c1=O)-c1ccccc1OC2	none (no result: MT stabilizer)
Cc1ccc(Cl)c2c1=NC(=O)C=2c1[nH]c(=S)[nH]c1O	ROMK mod -2.4 | ROMK hit retest 0.054
CCOc1ccc(S(=O)(=O)Nc2nc3ccccc3nc2-n2ccc(=NC(=O)c3cccs3)cc2)cc1	ROMK mod -2.56 | ROMK hit retest 0.0589
CC(C)C1N(C(N)=S)N=CC1(C)C (configuration not stated)	none (no result: ROMK mod, MT stabilizer)
Cc1nc2c(C(=O)NCc3ccc4c(c3)OCO4)cnn2c(C)c1Cc1ccc(F)cc1Cl	none (no result: ROMK mod)
C/C(=N\NC(=O)Cn1cc([N+](=O)[O-])cn1)c1ccc(O)cc1	none (no result: MT stabilizer)
NC(=O)CNC(=O)c1ccc(Cl)cc1	none (no result: ROMK mod, MT stabilizer)
COc1ccc(CN(CCN(C)C)c2ccccn2)cc1	none (no result: bCat nuc transl, ROMK mod)
COc1cc(CNCCN2CCOCC2)ccc1OCc1ccc(Cl)cc1Cl	none (no result: ROMK mod) | ROMK hit retest 0.055
CC(=O)O/N=C1\C(=O)N(Cc2ccc(C)cc2)c2ccccc21	ROMK mod -5.2 | ROMK hit retest 0.063
Cc1cc2c(N=NC(=O)CCc3ccccc3)c(O)[nH]c2cc1Br	none
CCOc1ccc(N2CC(=O)N/C2=N\c2nc(C)cc(C)n2)cc1	none (no result: ROMK mod) | ROMK hit retest inactive
COc1ccc2[nH]c(=O)c(CN(CC3CCCO3)C(=S)Nc3ccccc3)cc2c1 (configuration not stated)	none
Cc1cc(C)c(NC(=S)NC(CO)(CO)CO)c(C)c1	none (no result: MT stabilizer)
O=c1[nH]c(=O)n(C2CCCCCC2)c(O)c1C=NCc1ccc(F)cc1	none (no result: bCat nuc transl, ROMK mod)
CC(C)C(=O)N1CCC(c2nc(-c3ccc(S(=O)(=O)N4CCN(C)CC4)cc3)no2)CC1	none | ROMK hit retest inactive
Cc1ccc(Cn2cc(SCC(N)=O)c3ccccc32)cc1	none
CCc1ccc(N/C(SC)=C(/C#N)C(N)=O)cc1	none
COc1ccc(Nc2ccc3c(c2)=NC2(CCCCC2)[N+]=3[O-])cc1	none
CC(=O)Nc1cccc(C(=O)/C=C/c2ccc(C)cc2)c1	none (no result: ROMK mod)
COC(=O)c1sc(-c2ccc(C(C)(C)C)cc2)cc1NC(=O)COCC(=O)O	ROMK mod -11.2 (no result: MT stabilizer) | ROMK hit retest inactive
CC(C)Cn1cnc2c(c(-c3ccccc3)c(-c3ccccc3)n2Cc2ccco2)c1=N	ROMK mod -4.34 (no result: bCat nuc transl) | ROMK hit retest 0.044
C=Cc1ccc2c(c1)N(C)C(=C)S2	none
Fc1ccc2[nH]c3c(N4CCN(c5ccccc5)CC4)ncnc3c2c1	none | ROMK hit retest inactive

Screening results from PubChem BioAssay.
